The term bioavailability denotes the share of a dose that reaches the circulation, judged against a reference dose that is usually intravenous. A high value points to much systemic uptake. What is called solubility is the concentration that dissolves in the medium under given conditions. A higher solubility goes with much dissolved substance.

The record followed here is ChEMBL document CHEMBL1146956, “Factor VIIa inhibitors: a prodrug strategy to improve oral bioavailability” (Bioorg Med Chem Lett, 2006).

Series [1] is described as follows: Oral absorption in Sprague-Dawley rats. Type of series: ADME, organism-based. To be noted: rat, in vivo. Put shortly: (§1)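 Plasma was acetonitrile-precipitated and analysed by LC/MS/MS for prodrug and parent, then AUC was computed. From dose-normalized AUCs, Abs = AUC_PO,PV/AUC_IV,JV and F = AUC_PO,JV/AUC_IV,JV.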
Series [2] in a line: Oral bioavailability in Sprague-Dawley rats. Type of series: ADME, organism-based. To be noted: rat, in vivo. Put shortly: as §1
Series [3] can be described thus: Solubility in phosphate buffer at pH 7.4. Type of series: physicochemical. The essentials: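 Kinetic solubility was measured in phosphate buffer pH 7.4 with 5% DMSO, prepared from a 10 mM DMSO stock. Samples were vortexed, then centrifuged at 4300 RPM for 10 min to remove insoluble material. The supernatant was quantified by HPLC/UV against a calibration standard.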

The nature of series [4]: Stability in rat plasma at 10 uM after 2 hrs. Particulars: read-out: Stability. It is filed as ADME, cell-free. Put shortly:
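Frozen pooled human or rat plasma (sodium heparin) was incubated with compound at 37 °C for 2 h. Prodrug disappearance was followed by LC/MS/MS. Percent remaining is the prodrug peak area at 2 h divided by the area at time 0.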

The nature of series [5]: Stability in human liver microsome at 2 uM after 1 hr. Type of series: ADME. Particulars: liver microsomes, read-out: Stability. Put shortly: (§2)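 Compound was incubated at 37 °C for 1 h with cryopreserved pooled male human or rat liver microsomes. Loss of prodrug was tracked by LC/MS/MS. Percent remaining at 1 h was taken as the end-point peak area over the time-0 peak area.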
Background: Microsomes from liver hold many membrane-bound enzymes, among them those of drug oxidation.

Series [6] can be described thus: Stability in rat liver microsome at 2 uM after 1 hr. Type of series: ADME. Particulars: liver microsomes, read-out: Stability. Put shortly: as §2
The species entered for series [7] is Homo sapiens. The series is described as follows: Stability in human plasma at 10 uM after 2 hrs.

Values after ≈ are worked out from the molar mass of the structure shown.

`C=CCO/N=C(/N)c1ccc2[nH]c(-c3cccc(-c4ccccc4O)c3O)cc2c1` showed a Fa in series [1] of 100%. Further, the bioavailability in series [2] was determined as 100%. Also, the solubility in series [3] was 24 µM (≈ 9.59 µg/mL). Besides, the remaining at 2 h, 10 µM in series [4] is 94%; in series [7] it was 100%. For the same compound, the remaining at 1 h, 2 µM in series [5] was 55%; in series [6], 42%.

In series [1], `N=C(N)c1ccc2nc(-c3cccc(-c4cc(F)ccc4O)c3O)[nH]c2c1` gave a Fa of under 1%. The same compound returned a bioavailability in series [2] of under 1%.

As for `N=C(N)c1ccc2[nH]c(-c3cccc(-c4cc(F)ccc4O)c3O)cc2c1`, in series [2], the bioavailability is under 1%. In addition, in series [3], the concentration in solution (solubility) was 83 µM (≈ 30 µg/mL). In addition, the remaining at 2 h, 10 µM in series [4] and in series [7] was 100% in each case. For the same compound, the results for the remaining at 1 h, 2 µM in series [5] and in series [6] were 61% and 100%, respectively.

Compound `CC(C)OC(=O)NC(=N)c1ccc2[nH]c(-c3cccc(-c4ccccc4O)c3O)cc2c1` displayed a Fa in series [1] of 53%. The same compound came in with a bioavailability in series [2] of 23%. Also, in series [3], the solubility is under 10 µM. The remaining at 2 h, 10 µM in series [4] and in series [7] was 100% in each case. Also, the remaining at 1 h, 2 µM in series [6] stood at 49%.

Regarding `CC(C)ONC(=N)c1ccc2[nH]c(-c3cccc(-c4ccccc4O)c3O)cc2c1`, in series [1], the Fa stood at 54%. Besides, the bioavailability in series [2] turned out to be 10%. The compound further registered a solubility in series [3] of 25 µM (≈ 10 µg/mL). In addition, the remaining at 2 h, 10 µM in series [4] and in series [7] was 100% in each case. Further, the remaining at 1 h, 2 µM was found to be 63% in series [5] and 69% in series [6].

Consider `N/C(=N/O)c1ccc2[nH]c(-c3cccc(-c4ccccc4O)c3O)cc2c1`, for which the Fa in series [1] was determined as 39%. The compound further gave a bioavailability in series [2] of 15%. In addition, the solubility in series [3] was 380 µM (≈ 137 µg/mL). For the same compound, the remaining at 2 h, 10 µM in series [4] stood at 94%; in series [7], 97%. The remaining at 1 h, 2 µM in series [5] amounted to 41%; in series [6], 9%.

In the case of `CCONC(=N)c1ccc2[nH]c(-c3cccc(-c4ccccc4O)c3O)cc2c1`, in series [1], the Fa was 53%. Further, the bioavailability in series [2] is 67%. In addition, the concentration in solution in series [3] (solubility) came to 43 µM (≈ 16.7 µg/mL). In addition, the remaining at 2 h, 10 µM in series [4] and in series [7] was 100% throughout. Also, the remaining at 1 h, 2 µM in series [5] was found to be 50%; in series [6], 70%.

For `Oc1ccccc1-c1cccc(-c2nc3ccccc3[nH]2)c1O`, the Fa in series [1] was 100%. The bioavailability in series [2] was found to be 16%.

In the case of `CC(=O)OC(C)OC(=O)NC(=N)c1ccc2[nH]c(-c3cccc(-c4ccccc4O)c3O)cc2c1` (stereo not drawn), in series [3], the solubility is under 10 µM. In addition, the values for the remaining at 2 h, 10 µM in series [4] and in series [7] were 37% and 96%, respectively. Further, the remaining at 1 h, 2 µM in series [5] was determined as 9%; in series [6], 12%.

`CCOC(=O)NC(=N)c1ccc2[nH]c(-c3cccc(-c4ccccc4O)c3O)cc2c1` displayed a solubility in series [3] of under 10 µM. In addition, the remaining at 2 h, 10 µM in series [4] came to 95%; in series [7], 100%. For the same compound, the remaining at 1 h, 2 µM was found to be 37% in series [5] and 53% in series [6].

For `CC(C)(C)ONC(=N)c1ccc2[nH]c(-c3cccc(-c4ccccc4O)c3O)cc2c1`, the Fa in series [1] came to 60%. In series [2], the bioavailability is 38%. The same compound displayed a solubility in series [3] of under 10 µM. Further, the results for the remaining at 2 h, 10 µM in series [4] and in series [7] were 99% and 100%, respectively. Moreover, the remaining at 1 h, 2 µM is 100% in series [5] and 78% in series [6].

In turn, `N/C(=N/C(=O)OCC(Cl)(Cl)Cl)c1ccc2[nH]c(-c3cccc(-c4ccccc4O)c3O)cc2c1` gave a Fa in series [1] of 21%. The compound also had a bioavailability in series [2] of 14%. For the same compound, the solubility in series [3] is under 10 µM. Besides, the remaining at 2 h, 10 µM in series [4] is 89%; in series [7] it was 100%. Further, the remaining at 1 h, 2 µM stood at 87% in series [5] and 9% in series [6].
